Test [1] addresses human P2X3. The following applies: cited from earlier work.
Test [2] addresses zebra fish P2X4. Conditions: cited from earlier work.
Test [3] has as its target T1, rP2X7-I214A (Rattus norvegicus, UniProt Q64663, I214A).
T1 sequence (Q64663 1-595 I214A): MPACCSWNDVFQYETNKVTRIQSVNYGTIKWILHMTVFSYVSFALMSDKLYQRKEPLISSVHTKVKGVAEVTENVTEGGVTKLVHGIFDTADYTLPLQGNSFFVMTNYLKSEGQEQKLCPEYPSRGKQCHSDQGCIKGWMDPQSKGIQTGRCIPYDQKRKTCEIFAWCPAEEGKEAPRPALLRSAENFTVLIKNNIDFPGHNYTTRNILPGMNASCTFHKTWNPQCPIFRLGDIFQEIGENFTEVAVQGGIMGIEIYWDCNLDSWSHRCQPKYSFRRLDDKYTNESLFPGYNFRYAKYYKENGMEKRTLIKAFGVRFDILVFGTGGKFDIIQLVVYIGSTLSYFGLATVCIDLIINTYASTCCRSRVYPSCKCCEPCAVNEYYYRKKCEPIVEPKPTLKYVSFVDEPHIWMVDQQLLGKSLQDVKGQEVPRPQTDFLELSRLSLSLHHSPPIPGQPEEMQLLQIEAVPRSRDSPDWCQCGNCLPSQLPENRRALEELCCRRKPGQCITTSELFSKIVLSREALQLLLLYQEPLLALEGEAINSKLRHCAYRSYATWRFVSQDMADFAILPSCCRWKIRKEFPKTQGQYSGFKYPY
Kind of test: TEVC dose response. The following applies: read-out: EC50 (apparent affinity), mean ± SD, triplicate. The class given is cell-based. Summed up: (§1)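 TEVC was run on Xenopus oocytes ~20 h after injection of wild-type or mutant rP2X7 mRNA, in pH 7.4 HEPES buffer with 0.1 mM flufenamic acid. Receptors were facilitated at 100 µM before recording. Dilution series: ATP 1.5 mM–2 µM (7 points), BzATP 300–0.14 µM (8 points). Responses were normalized to the largest concentration, fitted by nonlinear regression for EC50, and averaged across triplicates (mean ± SD).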

The target in test [4] is T2, rP2X7-I214G (Rattus norvegicus, UniProt Q64663, I214G).
T2 sequence (Q64663 1-595 I214G): T1 sequence (Q64663 1-595 I214A) with A214G
Kind of test: TEVC dose response. The class given is cell-based. Conditions: read-out: EC50 (apparent affinity), mean ± SD, triplicate. Put shortly:
as §1

Test [5] addresses T3, rP2X7-R125A/Q143A (Rattus norvegicus, UniProt Q64663, Q143A/R125A).
T3 sequence (Q64663 1-595 R125A/Q143A): T1 sequence (Q64663 1-595 I214A) with R125A, Q143A, A214I
The experiment in a line: TEVC deactivation time. In kind it is cell-based. Conditions: after 100 μM ATP or 10 μM BzATP. Summed up:
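Xenopus oocytes injected with 50 nL of 10 ng/µL mutant rP2X7 mRNA, expressed ~20 h, clamped in pH 7.4 HEPES buffer with 0.1 mM flufenamic acid and EDTA. Currents were evoked by 100 µM ATP or 10 µM BzATP. τ is the time for current to return to 63% of baseline after agonist removal, from a one- or two-phase decay fit. Done in triplicate over first to third applications per oocyte; mean ± SD.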

For test [6], the target named is T4, full-length wild-type rP2X7 (Rattus norvegicus, UniProt Q64663).
T4 sequence (Q64663 1-595): T1 sequence (Q64663 1-595 I214A) with A214I
Kind of test: TEVC dose response. In kind it is cell-based. The following applies: WT rP2X7, TEVC. Put shortly:
as §1

Numbering of substitutions follows the chain as printed.

The term Kd denotes the free concentration of one partner at which half of the binding sites on the other are occupied at equilibrium, for simple one-to-one binding. Broadly, the EC50 is the concentration needed to bring the measured effect to its halfway point.

Regarding `Nc1ncnc2c1ncn2[C@@H]1O[C@H](COP(=O)(O)OP(=O)(O)OP(=O)(O)O)[C@@H](O)[C@H]1O` [ATP], the Kd is 0.0028 ± 0.0001 µM in test [1] and 0.0116 ± 0.0017 µM in test [2]. Besides, the EC50 in test [3] was 68 ± 11 µM; in test [4], 171 ± 14 µM. The “deactivation lifetime τ” value in test [5] amounted to 1.8 ± 0.1 s.
Turning to BzATP, the “higher apparent affinity than ATP (EC50 ratio)” value in test [6] was ~ 28 fold. In addition, the values for the EC50 in test [3] and in test [4] were 2.5 ± 0.8 µM and 8 ± 1 µM, respectively. Besides, the “deactivation lifetime τ” value in test [5] came out at 2.5 ± 1.1 s.

These data come from paper PMC11303814 (Nature Communications, 2024).
